What all share (conditions): in vivo
Series [1] deals with Oryctolagus cuniculus. Put plainly: Biodistribution pattern of [123I]- ligand was evaluated in muscle of anesthetized rabbit after Intravenous injection of 50 uCi after 2 hr. In kind it is ADME, organism-based, Muscle tissue. Summed up:
(§1)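 Male New Zealand white rabbits, 2.5–3.5 kg, anesthetized with 5 mg/kg xylazine plus 30 mg/kg ketamine im. Each received 50 uCi radioligand (specific activity > 5000 Ci/mmol) iv via ear vein. Animals were killed with 200 mg/kg pentobarbital im at the set time. Blood was drawn by intracardiac puncture and organs weighed. Gamma counting was decay-corrected, expressed as %ID x kg body weight/g tissue, mean ± SEM, n = 3/time point.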

Series [2] concerns Oryctolagus cuniculus. Put plainly: Biodistribution pattern of [123I]- ligand was evaluated in intestine of anesthetized rabbit after Intravenous injection of 50 uCi after 2 hr. The series is classed as ADME, organism-based. Summed up: as §1
Series [3] concerns Oryctolagus cuniculus. The series is described as follows: Biodistribution pattern of [123I]- ligand was evaluated in spleen of anesthetized rabbit after Intravenous injection of 50 uCi after 2 hr. In kind it is ADME, organism-based. Summed up: (§2)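 Male New Zealand white rabbits (2.5–3.5 kg), anesthetized with xylazine 5 mg/kg plus ketamine 30 mg/kg im, given 50 µCi radioligand (specific activity >5000 Ci/mmol) iv via ear vein. Euthanized at set times by pentobarbital 200 mg/kg im, n = 3/time point. Organs removed and weighed, gamma-counted, decay/weight corrected; expressed as % ID x kg body weight/g tissue, mean ± SEM.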

Series [4] concerns Oryctolagus cuniculus. Put plainly: Biodistribution pattern of [123I]- ligand was evaluated in blood of anesthetized rabbit after Intravenous injection of 50 uCi after 2 hr. The series is classed as ADME, organism-based. Summed up:
as §1

Series [5] concerns Oryctolagus cuniculus. Put plainly: Cerebral biodistribution pattern of [123I]- ligand was evaluated in cerebellum of anesthetized rabbit after Intravenous injection of 50 uCi after 2 hr. In kind it is ADME, organism-based. Summed up: as §2
Series [6] has as its system Oryctolagus cuniculus. Put plainly: Cerebral biodistribution pattern of [123I]- ligand was evaluated in striatum of anesthetized rabbit after Intravenous injection of 50 uCi after 2 hr. The series is classed as ADME, organism-based. Summed up:
as §2

For series [7], the system named is Oryctolagus cuniculus. The series is described as follows: Biodistribution pattern of [123I]- ligand was evaluated in left atrial muscle of anesthetized rabbit after Intravenous injection of 50 uCi after 2 hr. The series is classed as ADME, organism-based, Muscle tissue. Summed up:
as §1

Series [8] has as its system Oryctolagus cuniculus. Put plainly: Cerebral biodistribution pattern of [123I]- ligand was evaluated in pituitary gland of anesthetized rabbit after Intravenous injection of 50 uCi after 2 hr. The series is classed as ADME, organism-based. Summed up: as §2
Series [9] has as its system Oryctolagus cuniculus. The series is described as follows: […] biodistribution pattern of [123I]- ligand was evaluated in kidney of anesthetized rabbit after Intravenous injection of 50 uCi after 2 hr. The series is classed as ADME, organism-based. Summed up: as §2
For series [10], the system named is Oryctolagus cuniculus. The series is described as follows: Cerebral biodistribution pattern of [123I]- ligand was evaluated in hypothalamus of anesthetized rabbit after Intravenous injection of 50 uCi after 2 hr. The series is classed as ADME, organism-based. Summed up: as §2
In series [11] the test system is Oryctolagus cuniculus. Put plainly: Biodistribution pattern of [123I]- ligand was evaluated in right atrial muscle of anesthetized rabbit after Intravenous injection of 50 uCi after 2 hr. In kind it is ADME, organism-based, Muscle tissue. Summed up:
as §2

Series [12] concerns Oryctolagus cuniculus. The series is described as follows: Biodistribution pattern of [123I]- ligand was evaluated in lung of anesthetized rabbit after Intravenous injection of 50 uCi after 2 hr. The series is classed as ADME, organism-based. Summed up:
as §1

Series [13] relates to Oryctolagus cuniculus. Put plainly: Biodistribution pattern of [123I]- ligand was evaluated in fat of anesthetized rabbit after Intravenous injection of 50 uCi after 2 hr. In kind it is ADME, organism-based, Adipose tissue. Summed up:
as §1

In series [14] the test system is Oryctolagus cuniculus. Put plainly: Biodistribution pattern of [123I]- ligand was evaluated in left ventricular muscle of anesthetized rabbit after Intravenous injection of 50 uCi after 2 hr. The series is classed as ADME, organism-based, Muscle tissue. Summed up: as §1
Series [15] has as its system Oryctolagus cuniculus. Put plainly: Biodistribution pattern of [123I]- ligand was evaluated in right ventricular muscle of anesthetized rabbit after Intravenous injection of 50 uCi after 2 hr. The series is classed as ADME, organism-based, Muscle tissue. Summed up:
as §2

For series [16], the system named is Oryctolagus cuniculus. The series is described as follows: Biodistribution pattern of [123I]- ligand was evaluated in liver of anesthetized rabbit after Intravenous injection of 50 uCi after 2 hr. The series is classed as ADME, organism-based. Summed up: as §1
Series [17] relates to Oryctolagus cuniculus. The series is described as follows: Cerebral biodistribution pattern of [123I]- ligand was evaluated in frontal cortex of anesthetized rabbit after Intravenous injection of 50 uCi after 2 hr. In kind it is ADME, organism-based. Summed up:
as §2

Series [18] concerns Oryctolagus cuniculus. The series is described as follows: Cerebral biodistribution pattern of [123I]- ligand was evaluated in thalamus of anesthetized rabbit after Intravenous injection of 50 uCi after 2 hr. In kind it is ADME, organism-based. Summed up: as §2

Each structure is given as a SMILES string.

Consider `CC(C)(C)NCC(O)COc1cccc2[nH]c(=O)[nH]c12` (stereo not given) [CGP-12177], for which the “ID x kg of body weight/g of tissue” value in the series with Oryctolagus cuniculus [1] was under 0.03%; in the series with Oryctolagus cuniculus [2] it was 0.46%; in the series with Oryctolagus cuniculus [3], 0.12%; in the series with Oryctolagus cuniculus [4], 0.01%; with Oryctolagus cuniculus [5] it was 0.17%; in the series with Oryctolagus cuniculus [6], 0.08%. Moreover, the “ID x kg of body weight/g of tissue” value in the series with Oryctolagus cuniculus [7] is given as under 0.05%; in the series on Oryctolagus cuniculus [8], 0.07%; in the series with Oryctolagus cuniculus [9], 0.09%; in the series on Oryctolagus cuniculus [10] it was 0.06%; in the series with Oryctolagus cuniculus [11] it was under 0.05%; with Oryctolagus cuniculus [12], under 0.8%. Besides, the “ID x kg of body weight/g of tissue” value was 0.04% in the series on Oryctolagus cuniculus [13]; under 0.08% with Oryctolagus cuniculus [14]; under 0.08% in the series on Oryctolagus cuniculus [15]; 0.1% with Oryctolagus cuniculus [16]; 0.1% with Oryctolagus cuniculus [17]; 0.06% in the series on Oryctolagus cuniculus [18].

In the case of `CC(C)NCC(O)COc1cccc2ccccc12` (stereo not given) [PROPRANOLOL], the “ID x kg of body weight/g of tissue” value was under 0.03% with Oryctolagus cuniculus [1]; 0.29% in the series on Oryctolagus cuniculus [2]; 0.1% with Oryctolagus cuniculus [3]; 0.01% in the series with Oryctolagus cuniculus [4]; under 0.04% with Oryctolagus cuniculus [5]; under 0.04% in the series with Oryctolagus cuniculus [6]. Further, the “ID x kg of body weight/g of tissue” value is on record as under 0.07% in the series on Oryctolagus cuniculus [7]; 0.06% with Oryctolagus cuniculus [8]; 0.1% in the series with Oryctolagus cuniculus [9]; 0.04% with Oryctolagus cuniculus [10]; under 0.07% with Oryctolagus cuniculus [11]; 0.04% in the series with Oryctolagus cuniculus [13]. Also, the “ID x kg of body weight/g of tissue” value in the series with Oryctolagus cuniculus [14] is under 0.09%; in the series on Oryctolagus cuniculus [15] it was under 0.09%; in the series with Oryctolagus cuniculus [16], 0.1%; in the series with Oryctolagus cuniculus [17], under 0.05%; in the series on Oryctolagus cuniculus [18], 0.04%.

The values are drawn from ChEMBL document CHEMBL1129275, “Synthesis and in vitro and in vivo characteristics of an iodinated analogue of the beta-adrenoceptor antagonist carazolol” (J Med Chem, 1996).
